Laboratory results as given in ChEMBL document CHEMBL4196009, “Novel vitexin-inspired scaffold against leukemia” (Eur J Med Chem, 2018).

How the values were obtained:
KOPN-8 [1] = test: Induction of apoptosis in human KOPN8 cells assessed as necrotic cells at 5 uM after 24 hrs by Annexin V-FITC/propidium iodide staining-based flow cytometry (reference value: 0.2%); type: functional
Summary of the method: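 KOPN-8 cells were treated for 24 h, with a DMSO vehicle control and a staurosporine positive control. Cells were stained with FITC-Annexin V and propidium iodide and analysed by flow cytometry. Quadrant gating separated viable, early apoptotic, late apoptotic (Q2) and necrotic populations.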

SUP-B15 [2] = test: Induction of apoptosis in human SUP-B15 cells assessed as necrotic cells at 5 uM after 24 hrs by Annexin V-FITC/propidium iodide staining-based flow cytometry (reference value: 9.2%); type: functional
KOPN-8 [3] = test: Cell cycle arrest in human KOPN8 cells assessed as accumulation at G2/M phase at 5 uM after 24 hrs by propidium iodide staining-based flow cytometry (reference value: 9.67%); type: functional
Summary of the method: (§1)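 KOPN-8 cells treated 24 h alongside a DMSO vehicle and a staurosporine (2.0 µM) positive control. Apoptosis was scored by FITC Annexin V / propidium iodide flow cytometry with quadrant gating (early, late apoptotic). DNA content was measured by PI staining to give the percentage of cells in G0/G1, S and G2/M. Groups were compared by t-test; error bars are SD.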

MDA-MB-231 [4] = test: Cell cycle arrest in human MDA-MB-231 cells assessed as accumulation at G0/G1 phase at 5 uM after 24 hrs by propidium iodide staining-based flow cytometry (reference value: 70.47%); type: functional
THLE-2 = test: Antiproliferative activity against human THLE2 cells after 72 hrs by CelTiter-Glo assay; type: cell-based; details: THLE-2, 72 h
SUP-B15 [5] = test: Induction of apoptosis in human SUP-B15 cells assessed as viable cells at 10 uM after 24 hrs by Annexin V-FITC/propidium iodide staining-based flow cytometry (reference value: 82.8%); type: functional; details: SUP-B15, 24 h, read-out: Activity
KOPN-8 [6] = test: Cell cycle arrest in human KOPN8 cells assessed as accumulation at G0/G1 phase at 10 uM after 24 hrs by propidium iodide staining-based flow cytometry (reference value: 24.77%); type: functional; summary of the method: as §1
MDA-MB-231 [7] = test: Cell cycle arrest in human MDA-MB-231 cells assessed as accumulation at G2/M phase at 20 uM after 24 hrs by propidium iodide staining-based flow cytometry (reference value: 9.38%); type: functional
KOPN-8 [8] = test: Induction of apoptosis in human KOPN8 cells assessed as upregulation of cleaved PARP level after 3 to 24 hrs by Western blot analysis; type: functional, cell-based
Summary of the method: (§2)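 KOPN-8 cells were exposed to compound for 3 h and 24 h, with or without N-acetylcysteine added to a parallel set as antioxidant. Lysates were analysed by Western blot for cleaved PARP, Mcl-1, Ser-2-phosphorylated RNAPII CTD, cMyc, total Rb and pRb. Signals were compared against controls for dose-dependent change.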

Homo sapiens [9] = species: Homo sapiens; test: Inhibition of RNA polymerase 2 C-terminal domain phosphorylation at Ser2 residue in human KOPN8 cells after 24 hrs by Western blot analysis; type: cell-based; summary of the method: as §2
[10] = molecular target: T1, Retinoblastoma-associated protein (Homo sapiens) (UniProt P06400); test: Inhibition of Rb phosphorylation in human KOPN8 cells after 24 hrs by Western blot analysis; type: cell-based; summary of the method: as §2
T1 sequence (whole entry): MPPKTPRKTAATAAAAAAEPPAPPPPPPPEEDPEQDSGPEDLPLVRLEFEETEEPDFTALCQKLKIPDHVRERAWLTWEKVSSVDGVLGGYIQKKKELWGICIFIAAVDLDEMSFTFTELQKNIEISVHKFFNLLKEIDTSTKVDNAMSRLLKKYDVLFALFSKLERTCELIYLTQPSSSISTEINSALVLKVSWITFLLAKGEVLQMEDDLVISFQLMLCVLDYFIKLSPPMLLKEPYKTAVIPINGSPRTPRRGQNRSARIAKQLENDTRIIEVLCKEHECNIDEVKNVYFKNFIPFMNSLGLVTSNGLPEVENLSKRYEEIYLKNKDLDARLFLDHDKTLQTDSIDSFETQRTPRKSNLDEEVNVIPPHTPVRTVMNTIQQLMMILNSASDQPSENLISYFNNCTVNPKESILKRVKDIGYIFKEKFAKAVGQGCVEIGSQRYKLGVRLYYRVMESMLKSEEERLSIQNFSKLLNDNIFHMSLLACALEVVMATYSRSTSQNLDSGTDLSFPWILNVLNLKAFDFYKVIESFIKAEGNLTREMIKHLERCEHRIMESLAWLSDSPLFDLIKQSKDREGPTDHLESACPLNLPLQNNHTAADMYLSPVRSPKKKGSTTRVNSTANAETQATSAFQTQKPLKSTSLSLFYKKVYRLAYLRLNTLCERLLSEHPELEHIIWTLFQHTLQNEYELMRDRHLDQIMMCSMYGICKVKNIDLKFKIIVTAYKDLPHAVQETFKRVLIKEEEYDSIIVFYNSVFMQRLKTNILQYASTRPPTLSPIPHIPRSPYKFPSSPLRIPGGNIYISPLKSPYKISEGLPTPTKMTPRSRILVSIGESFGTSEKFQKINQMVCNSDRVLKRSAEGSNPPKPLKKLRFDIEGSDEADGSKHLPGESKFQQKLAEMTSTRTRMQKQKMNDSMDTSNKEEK

[11] = molecular target: T1, Retinoblastoma-associated protein (Homo sapiens); test: Inhibition of Rb phosphorylation in human KOPN8 cells assessed as ratio of phosphorylated Rb to total Rb levels at 10 uM after 3 hrs by Western blot analysis relative to control; type: cell-based
Summary of the method: (§3)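 KOPN-8 pre-B ALL cells were treated for 3 h and 24 h, with or without N-acetyl cysteine added to a parallel set of cells as an antioxidant/ROS quencher. Lysates were analysed by Western blot for phosphorylated Rb and total Rb. The same blots also probed PARP cleavage, Mcl-1, Ser-2-phosphorylated RNAPII CTD and cMyc.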

KOPN-8 [12] = test: Induction of apoptosis in human KOPN8 cells assessed as effect on Mcl-1 level at 10 uM pre-treated with NAC for 1 hr and measured after 24 hrs by Western blot analysis relative to control; type: functional
Homo sapiens [13] = species: Homo sapiens; test: Inhibition of RNA polymerase 2 C-terminal domain phosphorylation at Ser2 residue in human KOPN8 cells at 10 uM pre-treated with NAC for 1 hr and measured after 24 hrs by Western blot analysis relative to control; type: cell-based; summary of the method: as §2
KOPN-8 [14] = test: Effect on c-Myc expression in human KOPN8 cells at 30 uM after 3 hrs by Western blot analysis relative to control; type: functional
Summary of the method: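 KOPN-8 cells were treated at 10–100 µM final, with or without N-acetylcysteine co-addition, for 3 h and 24 h. Lysates were analysed by Western blot for PARP cleavage, Mcl-1, phospho-Ser2 RNAPII CTD, c-Myc, total Rb and pRb. Levels are relative to the vehicle control.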

[15] = molecular target: T1, Retinoblastoma-associated protein (Homo sapiens); test: Inhibition of Rb phosphorylation in human KOPN8 cells assessed as ratio of phosphorylated Rb to total Rb levels at 30 uM pre-treated with NAC for 1 hr and measured after 3 hrs by Western blot analysis relative to control; type: cell-based; summary of the method: as §3
[16] = molecular target: T1, Retinoblastoma-associated protein (Homo sapiens); test: Inhibition of Rb phosphorylation in human KOPN8 cells assessed as ratio of phosphorylated Rb to total Rb levels at 10 uM pre-treated with NAC for 1 hr and measured after 24 hrs by Western blot analysis relative to control; type: cell-based; summary of the method: as §3

Row | inhibition [10] | fold change (FC) [11] | fold change (FC) [15] | fold change (FC) [16] | Structure (SMILES) | Activity (KOPN-8 [1]) | Activity (SUP-B15 [2]) | Activity (KOPN-8 [3]) | Activity (MDA-MB-231 [4]) | EC50 (THLE-2) | viability at 10 µM (SUP-B15 [5]) | Activity (KOPN-8 [6]) | Activity (MDA-MB-231 [7]) | Activity (KOPN-8 [8]) | inhibition (Homo sapiens [9]) | fold change (FC) (KOPN-8 [12]) | fold change (FC) (Homo sapiens [13]) | fold change (FC) (KOPN-8 [14])
1 |  |  |  |  | CN(C)C(=O)c1cc2cnc(Nc3ccc(N4CCNCC4)cn3)nc2n1C1CCCC1 [RIBOCICLIB] | 0.3% | 25.7% | 28.79% | 90.85% |  |  |  |  |  |  |  |  | 
2 | Dose-dependent effect | 1 | 1 | 1 | COc1ccc(-c2c(I)c(=O)c3c(OC)cc(OC)cc3n2S(=O)(=O)c2ccc(OC)cc2)cc1 |  |  |  |  | 57 µM | 70.5% | 47.22% | 15.97% | Dose-dependent effect | Dose-dependent effect | 0.8 | 1.5 | 0.6
